Assay results from ChEMBL document CHEMBL1121771, “Chemistry and hypoglycemic activity of benzimidoylpyrazoles” (J Med Chem, 1981).

Key:
Rattus norvegicus [1] = experiment: Blood glucose concentration 2 hours after the administration in glucose-primed rat at 100 mg/kg.; assay type: functional
Method in brief: (§1)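 Male Sprague-Dawley rats (140-150 g), groups of six, fasted 16 h, then given 100 mg glucose sc in 0.5 mL isotonic NaCl. Test compound given orally right after as an aqueous carboxymethylcellulose suspension (0.5 mL); controls received vehicle. Blood was taken by cardiac puncture under light ether anesthesia 2 h later. Glucose measured by Autoanalyzer modification of Hoffman method; mean percent change versus control group.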

Rattus norvegicus [2] = species on record: Rattus norvegicus; experiment: Percent change in blood glucose concentration in glucose-primed rat to that of control rats.; assay type: functional; method in brief: as §1
Rattus norvegicus [3] = experiment: Blood glucose concentration at 2 hours after the administration in glucose-primed rat; assay type: functional; method in brief: as §1
Cavia porcellus [4] = experiment: Percent reduction in blood glucose after perorally administration of compound at 30 mg/kg in normal fasted guinea pig; assay type: functional; conditions: route oral
Method in brief: (§2)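 Hartley guinea pigs (450-500 g), male and female, grouped by sex in fours, food withheld 18 h, water allowed. Zero-time blood taken by cardiac puncture, then oral dosing, with a second cardiac sample 5 h later. Reported as percent change in blood glucose relative to the pretreatment value.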

[5] = Lethal dose after intraperitoneal administration in mouse; conditions: in vivo, ip
[6] = Lethal dose after peroral administration in mouse; conditions: in vivo, po
Rattus norvegicus [7] = experiment: Percent reduction in blood glucose after perorally administration of compound at 29.2 mg/kg in alloxanized rat; assay type: functional; conditions: route oral
Method in brief: (§3)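 Male Sprague-Dawley rats (180-220 g) made diabetic with 225 mg/kg alloxan monohydrate intraabdominally; glucosuria checked by reagent strip after 3 days, positives grouped in sixes. Control tail-vein blood taken, oral compound given, blood resampled at 5 h. Reported as percent change in blood glucose versus pretreatment.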

Rattus norvegicus [8] = experiment: Percent reduction in blood glucose after perorally administration of compound at 100 mg/kg in non-glucose-primed rat; conditions: route oral
Rattus norvegicus [9] = experiment: Percent reduction in blood glucose after perorally administration of compound at 25 mg/kg in adrenalectomized rat; conditions: route oral
Cavia porcellus [10] = experiment: Percent reduction in blood glucose after perorally administration of compound at 100 mg/kg in normal fasted guinea pig; assay type: functional; conditions: route oral; method in brief: as §2
Rattus norvegicus [11] = experiment: Percent reduction in blood glucose after perorally administration of compound at 300 mg/kg in alloxanized rat; assay type: functional; conditions: route oral; method in brief: as §3
Rattus norvegicus [12] = experiment: Percent reduction in blood glucose after perorally administration of compound at 50 mg/kg in glucose-primed rat; assay type: functional; conditions: route oral; method in brief: as §1
Rattus norvegicus [13] = experiment: Percent reduction in blood glucose after perorally administration of compound at 100 mg/kg in glucose-primed rat; assay type: functional; conditions: route oral; method in brief: as §1
Rattus norvegicus [14] = experiment: Percent reduction in blood glucose after perorally administration of compound at 100 mg/kg in non-glucose-primed rat; assay type: functional; conditions: route oral
Rattus norvegicus [15] = experiment: Percent reduction in blood glucose after perorally administration of compound at 25 mg/kg in glucose-primed rat; assay type: functional; conditions: route oral; method in brief: as §1
Rattus norvegicus [16] = experiment: Percent reduction in blood glucose after perorally administration of compound at 25 mg/kg in adrenalectomized rat; assay type: functional; conditions: route oral
Rattus norvegicus [17] = experiment: Percent reduction in blood glucose after perorally administration of compound at 300 mg/kg in non-glucose-primed rat; conditions: route oral
Cavia porcellus [18] = experiment: Percent reduction in blood glucose after perorally administration of compound at 25 mg/kg in normal fasted guinea pig; assay type: functional; conditions: route oral; method in brief: as §2
Rattus norvegicus [19] = experiment: Percent reduction in blood glucose after perorally administration of compound at 80 mg/kg in non-glucose-primed rat; assay type: functional; conditions: route oral
Rattus norvegicus [20] = experiment: Percent reduction in blood glucose after perorally administration of compound at 100 mg/kg in alloxanized rat; assay type: functional; conditions: route oral; method in brief: as §3
Rattus norvegicus [21] = experiment: Percent reduction in blood glucose after perorally administration of compound at 120 mg/kg in non-glucose-primed rat; assay type: functional; conditions: route oral
Cavia porcellus [22] = experiment: Percent reduction in blood glucose after perorally administration of compound at 125 mg/kg in normal fasted guinea pig; assay type: functional; conditions: route oral; method in brief: as §2
Cavia porcellus [23] = experiment: Percent reduction in blood glucose after perorally administration of compound at 150 mg/kg in normal fasted guinea pig; assay type: functional; conditions: route oral; method in brief: as §2
Cavia porcellus [24] = experiment: Percent reduction in blood glucose after perorally administration of compound at 160 mg/kg in normal fasted guinea pig; assay type: functional; conditions: route oral; method in brief: as §2
Rattus norvegicus [25] = experiment: Percent reduction in blood glucose after perorally administration of compound at 500 mg/kg in glucose-primed rat; assay type: functional; conditions: route oral; method in brief: as §1
Rattus norvegicus [26] = experiment: Percent reduction in blood glucose after perorally administration of compound at 10 mg/kg in glucose-primed rat; assay type: functional; conditions: route oral; method in brief: as §1
Rattus norvegicus [27] = experiment: Percent reduction in blood glucose after perorally administration of compound at 10 mg/kg in adrenalectomized rat(p= 0.05); assay type: functional; conditions: route oral
Rattus norvegicus [28] = experiment: Percent reduction in blood glucose after perorally administration of compound at 25 mg/kg in non-glucose-primed rat; assay type: functional; conditions: route oral
Rattus norvegicus [29] = experiment: Percent reduction in blood glucose after perorally administration of compound at 250 mg/kg in glucose-primed rat; assay type: functional; conditions: route oral; method in brief: as §1
Rattus norvegicus [30] = experiment: Percent reduction in blood glucose after perorally administration of compound at 20 mg/kg in adrenalectomized rat; assay type: functional; conditions: route oral

SMILES | Blood glucose (Rattus norvegicus [1]) | Change (Rattus norvegicus [2]) | Blood glucose (Rattus norvegicus [3]) | also measured
COC(=O)c1cc(C)n(/C(=N\c2cccc(C)c2C)c2ccccc2)n1 | 75.6% | 8.3% |  | 
CCCC/N=C(/c1ccccc1)n1nc(C(=O)OC)cc1C | 66.1% | 21.2% |  | 
COC(=O)c1cc(C)n(/C(=N\CC(C)C)c2ccccc2)n1 | 59.7% | 25.5% |  | 
COC(=O)c1cc(C)n(/C(=N\c2ccccc2)c2ccc(Cl)c(Cl)c2)n1 |  | 24.3% | 101.5% | 
COC(=O)c1cc(C)n(/C(=N\c2ccccc2)c2ccccc2C)n1 |  | 21.4% | 57.7% | 
COC(=O)c1cc(-c2ccc(Cl)cc2)n(/C(=N\c2ccc(Cl)cc2)c2ccccc2)n1 | 77.7% | 1.2% |  | 
COC(=O)c1cc(C)n(/C(=N\CCC(C)C)c2ccccc2)n1 | 91.3% | 1.3% |  | 
COC(=O)c1cc(-c2ccc(Cl)cc2)n(/C(=N\c2ccc(OC)cc2)c2ccccc2)n1 | 78.4% | 3.9% |  | 
COC(=O)c1cc(C)n(/C(=N\c2cccc(OC)c2)c2ccccc2)n1 |  | 22% | 63% | 
COC(=O)c1cc(C)n(/C(=N\CC(C)C)c2ccc(C)cc2)n1 | 65.2% | 19% |  | 
COC(=O)c1cc(C)n(/C(=N\c2ccc(C)cc2)c2ccc(C)cc2)n1 |  | 25.4% | 60.4% | 
COC(=O)c1cc(C)n(/C(=N\c2ccc(C)cc2)c2ccccc2)n1 |  | 18.9% | 71.9% | 
COC(=O)c1cc(C)n(/C(=N\CC(C)C)c2ccc(F)cc2)n1 | 68.9% | 1.3% |  | 
Cc1cc(C)n(/C(=N\C2CCCCC2)c2ccccc2)n1 | 69.8% | 13.6% |  | 
COC(=O)c1cc(C)n(/C(=N\c2ccccc2)c2ccccc2OC)n1 |  | 25.7% | 58.3% | 
Cc1cc(C)n(/C(=N\CC(C)C)c2ccccc2)n1 | 62.8% | 10.6% |  | 
COC(=O)c1cc(-c2ccc(Cl)cc2)n(/C(=N\c2ccccc2)c2ccccc2)n1 | 81.1% | 5.6% |  | 
COc1ccc(/N=C(/c2ccccc2)n2nc(C)cc2C)cc1 |  | 27.2% | 60.6% | 
COC(=O)c1cc(C)n(/C(=N\c2ccccc2)c2ccccc2)n1 |  | 34.3% | 58% | 
COC(=O)c1cc(C)n(/C(=N\CC(C)C)c2cccc(C(F)(F)F)c2)n1 | 62.2% | 25.2% |  | 

SMILES | Blood glucose (Rattus norvegicus [1]) | Change (Rattus norvegicus [2]) | Blood glucose (Rattus norvegicus [3]) | also measured
COC(=O)c1cc(-c2ccc(Cl)cc2)n(/C(=N\c2ccc(C)cc2)c2ccc(C)cc2)n1 | 69.8% | 9% |  | 
COC(=O)c1cc(C)n(/C(=N\c2ccccc2)c2ccccc2Cl)n1 | 70% | 8.9% |  | 
COC(=O)c1cc(-c2ccc(Cl)cc2)n(/C(=N\c2ccccc2)c2ccccc2C)n1 | 71.1% | 6.3% |  | 
COC(=O)c1cc(C)n(/C(=N\C2CCCCC2)c2ccccc2)n1 |  | 34.5% | 52.1% | Reduction (Cavia porcellus [4]): 0%; LD50 [5]: 1000 mg/kg; LD50 [6]: 1000 mg/kg; Reduction (Rattus norvegicus [3]): 27%; Reduction (Rattus norvegicus [7]): 29.5%; Reduction (Rattus norvegicus [8]): 7.6%; Reduction (Rattus norvegicus [9]): 32%
Cc1cc(C)n(/C(=N\c2ccccc2)c2ccccc2)n1 |  | 18.3% | 72.1% | 
COC(=O)c1cc(C)n(/C(=N\C2CCCCC2)c2ccccc2OC)n1 |  | 20.5% | 68.4% | 
CC/N=C(/c1ccccc1)n1nc(C(=O)OC)cc1C | 54.9% | 34% |  | 
COC(=O)c1cc(-c2ccc(Cl)cc2)n(/C(=N\C2CCCCC2)c2ccccc2OC)n1 | 69.2% | 12.9% |  | 
COC(=O)c1cc(C)n(/C(=N\c2ccc(OC)cc2)c2ccccc2)n1 |  | 40% | 62.2% | Reduction (Cavia porcellus [10]): 21%; LD50 [5]: 1000 mg/kg; LD50 [6]: 1000 mg/kg; Reduction (Rattus norvegicus [11]): 49%; Reduction (Rattus norvegicus [12]): 33.8%; Reduction (Rattus norvegicus [13]): 51.3%; Reduction (Rattus norvegicus [14]): 31.5%; Reduction (Rattus norvegicus [15]): 35.2%; Reduction (Rattus norvegicus [16]): 44.3%
COC(=O)c1cc(-c2ccc(Cl)cc2)n(/C(=N\C2CCCCC2)c2ccccc2)n1 | 84.9% | 4.4% |  | 
COC(=O)c1cc(C)n(/C(=N\c2cccc(C(F)(F)F)c2)c2ccccc2)n1 |  | 33.5% | 57.9% | 
C=CC/N=C(/c1ccccc1)n1nc(C(=O)OC)cc1C | 69.6% | 7% |  | 
CC/N=C(/c1ccccc1)n1nc(C)cc1C | 58.6% | 24.7% |  | 
COC(=O)c1cc(C)n(/C(=N\c2ccc(Cl)cc2)c2ccccc2)n1 | 78.7% | 5.5% |  | 
COC(=O)c1cc(C)n(/C(=N\c2ccc(OC)c(OC)c2)c2ccccc2)n1 |  | 34.1% | 58% | 
COC(=O)c1cc(C)n(/C(=N\c2ccccc2OC)c2ccccc2)n1 |  | 35.1% | 96% | 
CCC/N=C(/c1ccccc1)n1nc(C(=O)OC)cc1C | 80.5% | 6.2% |  | 
CCCCNC(=N)NC(=N)N [BUFORMIN] |  |  |  | Reduction (Cavia porcellus [4]): 50%; LD50 [5]: 140 mg/kg; LD50 [6]: 300 mg/kg; Reduction (Rattus norvegicus [13]): 0%; Reduction (Rattus norvegicus [7]): 21.9%; Reduction (Rattus norvegicus [17]): 25.9%
N=C(N)NC(=N)NCCc1ccccc1 [PHENFORMIN] |  |  |  | Reduction (Cavia porcellus [18]): 46%; Reduction (Rattus norvegicus [19]): 25.3%; Reduction (Rattus norvegicus [13]): 0%; Reduction (Rattus norvegicus [20]): 62%; Reduction (Rattus norvegicus [21]): 52.9%
Cc1ccc(S(=O)(=O)NC(=O)NN2CCCCCC2)cc1 [TOLAZAMIDE] |  |  |  | Reduction (Cavia porcellus [10]): 33.5%; Reduction (Cavia porcellus [22]): 26.7%; Reduction (Cavia porcellus [23]): 30.4%; Reduction (Cavia porcellus [24]): 25%; LD50 [5]: 1000 mg/kg; LD50 [6]: 1000 mg/kg; Reduction (Rattus norvegicus [25]): 51.1%; Reduction (Rattus norvegicus [26]): 28.1%; Reduction (Rattus norvegicus [27]): 75.8%; Reduction (Rattus norvegicus [20]): 0%; Reduction (Rattus norvegicus [15]): 50%; Reduction (Rattus norvegicus [28]): 29.4%; Reduction (Rattus norvegicus [29]): 42.9%; Reduction (Rattus norvegicus [30]): 85.6%
